The values below come from ChEMBL document CHEMBL1154882, “Hydrogenative desulphurization of thienopyrrolizinones: an easy and selective access to (Z)-phenethylidenepyrrolizinones with in vitro cytotoxic activity” (Eur J Med Chem, 2010).

For experiment [1], the system named is KB. Description: Cytotoxicity against human KB cells assessed as growth inhibition at 1 uM after 72 hrs by MTS assay. In kind it is functional. The gist of the method: (§1)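 KB cells plated at 650 cells/well, treated 24 h later with compounds in DMSO at 10^-5 or 10^-6 M, in triplicate. Controls got DMSO at 1% final volume; taxotere 2.5×10^-10 M served as reference. After 72 h exposure, MTS reagent added for 3 h at 37 °C and absorbance read at 490 nm. Results given as percent inhibition of proliferation relative to control OD.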
Background: Formazan colour is commonly taken as a measure of viable cells.

Experiment [2] concerns KB. Description: Cytotoxicity against human KB cells assessed as growth inhibition at 10 uM after 72 hrs by MTS assay. In kind it is functional. The gist of the method:
as §1

The test system of experiment [3] is KB. In words: Cytotoxicity against human KB cells assessed as growth inhibition after 72 hrs by MTS assay. In kind it is functional, cell-based. The gist of the method: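 KB cells seeded at 650 cells/well and dosed 24 h later with DMSO solutions (1% final DMSO, also given to controls) over a range starting at 0.5 nM. After 72 h exposure, MTS added for 3 h at 37 °C and A490 read. Proliferation inhibition taken versus control OD. IC50 (50% inhibition) determined in separate duplicate for compounds giving over 80% inhibition at 10^-6 M.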

The nature of experiment [4]: Inhibition of tubulin.

Usually inhibition stands for the relative decrease from the control value, in per cent. Take `CC(C)C1CC(=O)c2cccn21` (configuration not stated): in the experiment with KB [1], the inhibition at 1 µM turned out to be 0%. In addition, in the experiment on KB [2], the inhibition at 10 µM worked out at 0%.

Turning to `C/C(=C1\CC(=O)c2cccn21)c1ccc(Cl)cc1`, the inhibition at 1 µM in the experiment with KB [1] is 0%. In addition, the inhibition at 10 µM in the experiment with KB [2] was determined as 0%.

The IC50 is the concentration that gives 50% inhibition. In the case of `CC(=O)O[C@@]12CO[C@@H]1C[C@H](O)[C@@]1(C)C(=O)[C@H](O)C3=C(C)[C@@H](OC(=O)[C@H](O)[C@@H](NC(=O)OC(C)(C)C)c4ccccc4)C[C@@](O)([C@@H](OC(=O)c4ccccc4)[C@H]21)C3(C)C` [DOCETAXEL], the 50% inhibitory concentration (IC50) in the experiment on KB [3] was 0.4 nM.

Turning to `COc1ccc(-c2csc3c2-n2cccc2C3=O)cc1O`, the inhibition at 1 µM with KB [1] came out at 86%. In the experiment on KB [2], the inhibition at 10 µM amounted to 86%. The results for the IC50 (in the experiment with KB [3]; in experiment [4]) were 5.7 nM and 2900 nM, respectively.

With `COc1ccc(-c2csc3c2-n2cccc2C3=O)cc1`, the inhibition at 1 µM in the experiment on KB [1] was found to be 92%. In the experiment with KB [2], the inhibition at 10 µM amounted to 84%. The half-maximal inhibitory concentration (IC50) with KB [3] was found to be 50 nM.

Regarding `COc1ccc(/C(C)=C2/CC(=O)c3cccn32)cc1`, the inhibition at 1 µM with KB [1] worked out at 1%. The inhibition at 10 µM in the experiment with KB [2] was 78%.

With `COc1ccc(/C(C)=C2/CC(=O)c3cccn32)cc1O`, in the experiment on KB [1], the inhibition at 1 µM is 91%. Moreover, the inhibition at 10 µM in the experiment on KB [2] was found to be 95%. For the same compound, the IC50 in the experiment on KB [3] amounted to 70 nM.
